Measured values as given in ChEMBL document CHEMBL1772972, “Differential gene expression in rat vascular smooth muscle cells following treatment with coptisine exerts a selective antiproliferative effect” (2011).
Active and inactive are the calls of the source. No cut-off for these calls is given here.

What was measured:
A10 [1] = assay: Downregulation of Scd2 mRNA expression in rat A10 cells at 30 uM after 24 hrs by quantitative RT-PCR analysis; assay type: functional, cell-based
Summary of the method: (§1)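 A10 rat aortic smooth muscle cells were seeded at 6 × 10^4 cells/well in 6-well plates and exposed to 30 μM alkaloid for 24 h at 37 °C in 5% CO2. The cells were then harvested and target mRNA levels were quantified by quantitative RT-PCR.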

A10 [2] = assay: Down regulation of Prim2 mRNA expression in rat A10 cells at 30 uM after 24 hrs by quantitative RT-PCR analysis; assay type: functional, cell-based; summary of the method: as §1
[3] = Growth inhibition against rat VSMC after 72 hrs by MTT assay; assay type: functional
Summary of the method: (§2)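 Cells are seeded at 1 × 10^4/well in 24-well plates and cultured 24 h. Alkaloid is then added at increasing concentrations for 72 h. Medium is renewed and MTT added at 1 mg/mL for 4 h. Formazan is dissolved in SDS and A570 read. Growth % = (treated − time 0)/(control − time 0). GI50 is taken from the curves. Data are mean ± SE of 3 wells. Primary VSMCs come from aortas of 10-week male Sprague-Dawley rats, used at passages 5–15.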

G-402 = assay: Growth inhibition against human G402 cells after 48 hrs by MTT assay; assay type: functional; settings: G-402, 48 h
Summary of the method: (§3)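 Cells were seeded in 24-well plates (SKN 1 × 10^4, G-402 2 × 10^4 cells/well) and cultured for 24 h. Alkaloid was then added, for 72 h with SKN or 48 h with G-402, and the medium was renewed. MTT was added (SKN 400 μg/mL, G-402 200 μg/mL) for 4 h, formazan was solubilized in SDS, and A570 was read. Growth % was corrected for time-0 absorbance relative to control, with 3 wells per point, and GI50 was derived from the concentration–growth data.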

[4] = Growth inhibition against human RKN cells after 48 hrs by MTT assay; assay type: functional
Summary of the method: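 RKN human ovarian leiomyosarcoma cells are seeded at 2 × 10^4/well in 24-well plates and cultured 24 h. Alkaloid is then added at increasing concentrations for 48 h. Medium is renewed and MTT added at 200 μg/mL for 4 h. Formazan is dissolved in SDS and A570 read. Growth % is calculated relative to time-0 and untreated absorbances. GI50 is taken from the curves. Data are mean ± SE of 3 wells.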

A10 [5] = assay: Upregulation of Rgc32 mRNA expression in rat A10 cells at 3 to 30 uM […] by quantitative RT-PCR analysis; assay type: functional, cell-based
Summary of the method: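 A10 cells were plated at 6.0 × 10^4 cells/well in 6-well plates. They were treated across a concentration series for 24 h, or for 1, 3, 6, 12 or 24 h in a time course. Rgc32 mRNA was then measured by quantitative RT-PCR. Results are mean ± SD of 3 wells, compared against untreated control.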

[6] = Growth inhibition against human SKN cells after 72 hrs by MTT assay; assay type: functional; summary of the method: as §3
A10 [7] = assay: Downregulation of Impk mRNA expression in rat A10 cells at 30 uM after 24 hrs by quantitative RT-PCR analysis; assay type: functional, cell-based; summary of the method: as §1
A10 [8] = assay: Growth inhibition against rat A10 cells after 72 hrs by MTT assay; assay type: functional; settings: A10, 72 h
[9] = Antiproliferative activity against rat VSMC assessed as cell growth inhibition; assay type: functional; summary of the method: as §2
A10 [10] = assay: Upregulation of Gadd45a mRNA expression in rat A10 cells at 30 uM after 24 hrs by quantitative RT-PCR analysis relative to control; assay type: functional
A10 [11] = assay: Cell cycle arrest in Rgc32 overexpressing rat A10 cells assessed as accumulation at G2/M phase; assay type: functional, cell-based
A10 [12] = assay: Upregulation of p53 mRNA expression in rat A10 cells at 3 to 30 uM after 24 hrs by quantitative RT-PCR analysis; assay type: functional, cell-based
A10 [13] = assay: Cell cycle arrest in Gadd45a overexpressing rat A10 cells assessed as accumulation at G2/M phase; assay type: functional, cell-based
A10 [14] = assay: Upregulation of Gadd45a mRNA expression in rat A10 cells at 30 uM after 3 hrs by quantitative RT-PCR analysis; assay type: functional, cell-based
A10 [15] = assay: Upregulation of Rgc32 mRNA expression in rat A10 cells at 3 to 30 uM after 24 hrs by quantitative RT-PCR analysis; assay type: functional, cell-based
[16] = Upregulation of Gadd45a mRNA expression in rat 3Y1 cells at 30 uM after 24 hrs by quantitative RT-PCR analysis; assay type: functional, cell-based
A10 [17] = assay: Upregulation of p21 mRNA expression in rat A10 cells at 3 to 30 uM after 24 hrs by quantitative RT-PCR analysis; assay type: functional, cell-based
A10 [18] = assay: Upregulation of Rgc32 mRNA expression in rat A10 cells at 3 uM after 24 hrs by quantitative RT-PCR analysis; assay type: functional, cell-based
[19] = Upregulation of Rgc32 mRNA expression in rat 3Y1 cells at 3 to 30 uM after 24 hrs by quantitative RT-PCR analysis; assay type: functional, cell-based
A10 [20] = assay: Upregulation of in Gadd45a mRNA expression in rat A10 cells at 3 uM after 24 hrs by quantitative RT-PCR analysis; assay type: functional, cell-based
A10 [21] = assay: Upregulation of Gadd45a mRNA expression in rat A10 cells at 30 uM after 6 hrs by quantitative RT-PCR analysis; assay type: functional, cell-based
A10 [22] = assay: Upregulation of Rgc32 mRNA expression in rat A10 cells at 30 uM after 24 hrs by quantitative RT-PCR analysis relative to control; assay type: functional
[23] = Growth inhibition against mouse BC3H1 cells after 72 hrs by MTT assay; assay type: functional; settings: BC3H-1, 72 h; summary of the method: as §2
A10 [24] = assay: Upregulation of Ogfrl1 mRNA expression in rat A10 cells at 30 uM after 24 hrs by quantitative RT-PCR analysis; assay type: functional, cell-based; summary of the method: as §1
A10 [25] = assay: Upregulation of Jak2 mRNA expression in rat A10 cells at 30 uM after 24 hrs by quantitative RT-PCR analysis; assay type: functional, cell-based; summary of the method: as §1
A10 [26] = assay: Upregulation of Calm1 mRNA expression in rat A10 cells at 30 uM after 24 hrs by quantitative RT-PCR analysis; assay type: functional, cell-based; summary of the method: as §1

| SMILES | Activity (A10 [1]) | Activity (A10 [2]) | GI50 [3] | GI50 (G-402) | GI50 [4] | Activity (A10 [5]) | GI50 [6] | Activity (A10 [7]) | GI50 (A10 [8]) | GI50 [9] | further results |
| --- | --- | --- | --- | --- | --- | --- | --- | --- | --- | --- | --- |
| COc1ccc2cc3[n+](cc2c1OC)CCc1cc2c(cc1-3)OCO2 [BERBERINE CHLORIDE] | Active | Active | 95.1 µM | 11.9 µM | 49.6 µM | inactive | 15.9 µM | Active | 102 µM | 95.1 µM | – |
| [Cl-].c1c2c(cc3c1OCO3)-c1cc3ccc4c(c3c[n+]1CC2)OCO4 [COPTISINE CHLORIDE] | Active | Active | 3.35 µM | 19.1 µM | 33 µM | inactive | 11.8 µM | Active | 4.49 µM | 3.3 µM | fold change (FC) (A10 [10]): 8; Activity (A10 [11]): Active; Activity (A10 [12]): inactive; Activity (A10 [13]): Active; Activity (A10 [14]): Active; Activity (A10 [15]): Active; fold change (FC) [16]: 1.5; Activity (A10 [17]): Active; Activity (A10 [18]): inactive; Activity [19]: inactive; Activity (A10 [20]): inactive; Activity (A10 [21]): inactive; fold change (FC) (A10 [22]): 3.5; GI50 [23]: 105 µM |
| COc1cc2c(cc1OC)-c1cc3ccc(OC)c(OC)c3c[n+]1CC2 [PALMATINE CHLORIDE] | Active | Active | – | 83.1 µM | – | inactive | 57.4 µM | Active | – | – | Activity (A10 [24]): Active; Activity (A10 [25]): Active; Activity (A10 [26]): Active |
